For assay [1], the target named is T1, Peroxisome proliferator-activated receptor alpha (Homo sapiens, UniProt Q07869).
T1 sequence (Q07869 whole entry): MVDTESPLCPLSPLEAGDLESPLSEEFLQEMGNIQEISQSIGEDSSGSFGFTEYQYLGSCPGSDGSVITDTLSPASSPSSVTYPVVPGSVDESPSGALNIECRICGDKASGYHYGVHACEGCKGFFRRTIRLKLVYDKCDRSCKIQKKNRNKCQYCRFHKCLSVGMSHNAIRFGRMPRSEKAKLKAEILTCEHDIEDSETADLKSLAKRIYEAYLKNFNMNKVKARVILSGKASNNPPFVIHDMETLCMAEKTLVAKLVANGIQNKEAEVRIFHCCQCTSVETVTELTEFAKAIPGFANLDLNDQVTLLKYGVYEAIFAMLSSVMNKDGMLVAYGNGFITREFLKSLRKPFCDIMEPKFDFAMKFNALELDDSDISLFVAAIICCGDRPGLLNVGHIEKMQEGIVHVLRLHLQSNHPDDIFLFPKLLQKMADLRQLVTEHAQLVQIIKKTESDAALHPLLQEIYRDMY
The assay is described as follows: Binding affinity to human PPAR alpha.

Assay [2] addresses T2, Peroxisome proliferator-activated receptor delta (Homo sapiens, UniProt Q03181).
T2 sequence (Q03181 whole entry): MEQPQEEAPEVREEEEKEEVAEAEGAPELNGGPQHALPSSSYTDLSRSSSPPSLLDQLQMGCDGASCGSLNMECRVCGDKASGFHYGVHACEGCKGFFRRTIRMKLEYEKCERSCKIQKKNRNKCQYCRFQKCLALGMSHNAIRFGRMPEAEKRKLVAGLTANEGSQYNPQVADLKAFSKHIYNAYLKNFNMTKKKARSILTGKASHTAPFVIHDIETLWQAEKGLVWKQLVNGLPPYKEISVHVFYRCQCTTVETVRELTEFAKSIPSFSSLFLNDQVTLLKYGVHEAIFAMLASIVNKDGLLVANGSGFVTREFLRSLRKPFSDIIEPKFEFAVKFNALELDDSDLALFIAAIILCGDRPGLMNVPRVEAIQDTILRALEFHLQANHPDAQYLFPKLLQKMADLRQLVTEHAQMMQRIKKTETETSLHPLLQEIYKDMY
The experiment in a line: Binding affinity to human PPAR delta.

In assay [3] the target is T3, Peroxisome proliferator-activated receptor gamma (Homo sapiens, UniProt P37231).
T3 sequence (P37231 whole entry): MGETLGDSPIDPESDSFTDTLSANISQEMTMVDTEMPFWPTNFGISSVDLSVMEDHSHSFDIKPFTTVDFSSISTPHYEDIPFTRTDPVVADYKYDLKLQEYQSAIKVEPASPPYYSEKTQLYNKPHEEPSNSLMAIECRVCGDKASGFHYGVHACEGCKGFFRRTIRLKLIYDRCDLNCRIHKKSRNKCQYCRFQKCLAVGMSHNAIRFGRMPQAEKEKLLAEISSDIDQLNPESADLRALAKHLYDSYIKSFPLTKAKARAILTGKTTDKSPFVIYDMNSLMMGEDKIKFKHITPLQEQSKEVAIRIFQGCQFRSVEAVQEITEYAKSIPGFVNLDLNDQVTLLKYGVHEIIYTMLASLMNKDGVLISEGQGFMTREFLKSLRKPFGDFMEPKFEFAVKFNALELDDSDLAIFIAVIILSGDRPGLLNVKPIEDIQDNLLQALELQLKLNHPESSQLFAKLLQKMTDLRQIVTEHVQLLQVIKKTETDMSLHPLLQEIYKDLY

The target of assay [4] is T1, Peroxisome proliferator-activated receptor alpha. The assay is described as follows: Transactivation by human PPAR alpha in COS1 cells. Type of assay: functional, cell-based, COS-1.
The target in assay [5] is T3, Peroxisome proliferator-activated receptor gamma. The format is functional, cell-based, COS-1.
The target of assay [6] is T2, Peroxisome proliferator-activated receptor delta. The experiment in a line: Transactivation by human PPAR delta in COS1 cells. Type of assay: functional, cell-based, COS-1.
Another assay deals with Cytochrome P450 2C9 (Homo sapiens, UniProt P11712).
Cytochrome P450 2C9, sequence (P11712 whole entry): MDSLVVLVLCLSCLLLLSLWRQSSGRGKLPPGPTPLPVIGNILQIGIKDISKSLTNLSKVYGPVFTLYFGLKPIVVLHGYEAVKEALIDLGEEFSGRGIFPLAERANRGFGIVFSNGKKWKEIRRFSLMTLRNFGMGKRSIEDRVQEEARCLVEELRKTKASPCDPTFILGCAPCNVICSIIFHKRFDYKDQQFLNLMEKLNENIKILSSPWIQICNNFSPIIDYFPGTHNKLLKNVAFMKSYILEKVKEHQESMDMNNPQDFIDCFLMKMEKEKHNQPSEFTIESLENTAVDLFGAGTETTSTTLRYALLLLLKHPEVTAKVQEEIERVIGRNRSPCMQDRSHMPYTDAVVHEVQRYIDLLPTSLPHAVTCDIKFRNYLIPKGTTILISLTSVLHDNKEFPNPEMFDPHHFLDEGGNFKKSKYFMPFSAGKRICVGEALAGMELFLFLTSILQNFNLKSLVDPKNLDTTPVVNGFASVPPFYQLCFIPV
The subject of assay [7] is Syrian golden hamster. The assay is described as follows: Decrease in cholesterol level in Golden Syrian hamster at 100 mg/kg, po. The format is functional, Mesocricetus auratus. On the set-up: scale not given: the % may be the effect or the level left. The essentials:
(§1)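 Male Golden Syrian hamsters (120–150 g, n = 10) on normal rodent chow with free access to water. Sodium salts were given by oral gavage once daily for 9 days in 0.5% methylcellulose vehicle. Serum cholesterol and triglycerides were measured and reported as % change.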

In assay [8] the test system is Syrian golden hamster. The experiment in a line: Decrease in triglyceride level in Golden Syrian hamster at 100 mg/kg, po. Type of assay: functional, Mesocricetus auratus. On the set-up: scale not given: the % may be the effect or the level left. Summed up: as §1
The test system of assay [9] is Canis familiaris. The assay is described as follows: Decrease in cholesterol level in Beagle dog at 50 mg/kg, po. The format is functional, Canis lupus familiaris. Set-up: scale not given: the % may be the effect or the level left. The essentials: (§2)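 Male beagle dogs (12–18 kg, n = 5) fed cholesterol-free chow ad libitum with free access to water. Compounds were suspended in 0.5% methylcellulose and gavaged daily for 14 days. Serum cholesterol is reported as a mean value, with final-day data compared against vehicle control.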

For assay [10], the system named is Canis familiaris. The experiment in a line: Decrease in cholesterol level in Beagle dog at 4 mg/kg, po. The format is functional, Canis lupus familiaris. Set-up: scale not given: the % may be the effect or the level left. Summed up: as §2

Some results are limits rather than exact numbers.

Here are results for 25 molecules from ChEMBL document CHEMBL1139027, “Design and synthesis of potent and subtype-selective PPARalpha agonists” (Bioorg Med Chem Lett, 2006).

As for `O=C(O)C(Cc1ccc(OCCCOc2ccc(Oc3ccc(F)cc3)cc2Cl)cc1)c1ccccc1` (centres undefined), the IC50 in assay [1] was 0.262 µM; in assay [2] (read-out: IC50), 1.34 µM; in assay [3], “Not Active”.

`CCC(CC)(Oc1ccc(OCCCOc2ccc(Oc3ccc(F)cc3)cc2Cl)cc1)C(=O)O`: the figures for the IC50 in assay [1], in assay [2] and in assay [3] were 0.022 µM, “Not Active” and “Not Active”, respectively. Further, the EC50 in assay [4] (read-out: EC50) is 0.0027 µM; in assay [5] (cos-1), “Not Active”.

Consider `CC[C@](C)(Oc1ccc(OCCCOc2ccc(Oc3ccc(F)cc3)cc2Cl)cc1)C(=O)O`, for which the results for the IC50 in assay [1], in assay [2] (read-out: IC50) and in assay [3] were 0.006 µM, 1.09 µM and “Not Active”, respectively. The EC50 in assay [4] (read-out: EC50) was 0.003 µM; in assay [5] (cos-1), “Not Active”.

For the molecule `CC[C@@](C)(Oc1ccc(OCCCOc2ccc(Oc3ccc(F)cc3)cc2Cl)cc1)C(=O)O`, the IC50 in [1] was 0.101 µM; in assay [2] (read-out: IC50) it was 2.41 µM; in assay [3] it was “Not Active”. Also, the 50% effective concentration (EC50) was 0.02 µM in assay [4] (read-out: EC50) and over 3 µM in [5] (read-out: EC50).

`CCC(C)(Oc1ccc(OCCCOc2ccc(Oc3ccc(F)cc3)cc2Cl)cc1)C(=O)O` (centres undefined): the IC50 in [1] is 0.005 µM; in assay [2], “Not Active”; in [3] (read-out: IC50), 1.24 µM. Moreover, the values for the EC50 in assay [4] (read-out: EC50) and in assay [5] (cos-1) were 0.0025 µM and “Not Active”, respectively.

Consider `CC(C)(Oc1ccc(OCCOc2ccc(Oc3ccc(F)cc3)cc2Cl)cc1)C(=O)O`, for which the EC50 in [1] (read-out: EC50) is 0.087 µM; in [2], “Not Active”; in [3], “Not Active”; in assay [4] (read-out: EC50), 0.062 µM; in assay [6] (cos-1), “Not Active”; in assay [5] (cos-1), “Not Active”.

On to `O=C(O)CCc1ccc(OCCCOc2ccc(Oc3ccc(F)cc3)cc2Cl)cc1`, for which the IC50 is 0.675 µM in assay [1] and over 0.05 µM in [2] (read-out: IC50).

With `CCC1(CC)C=C(C(F)(F)F)c2cc(Cl)c(OCCCOc3ccc(O[C@](C)(CC)C(=O)O)cc3)cc2O1`, the IC50 in assay [1] is 0.125 µM; in assay [2], “Not Active”; in assay [3] it was “Not Active”.

Regarding `CC[C@@](C)(Oc1ccc(OCCCOc2ccc3c(C(F)(F)F)cc(=O)oc3c2Cl)cc1)C(=O)O`, the figures for the IC50 in assay [1], in assay [2] (read-out: IC50) and in [3] were 0.157 µM, 3.27 µM and “Not Active”, respectively.

For `CC[C@@](C)(Cc1ccc(OCCCOc2ccccc2Cl)cc1)C(=O)O`, the results for the IC50 in assay [1] and in assay [2] (read-out: IC50) were 0.042 µM and 4.63 µM, respectively. For the same molecule, the EC50 in [4] (read-out: EC50) worked out at 0.0541 µM.

In the case of `CCCc1cc(Oc2ccc(F)cc2)ccc1OCCCOc1ccc(OC(C)(C)C(=O)O)cc1`, the EC50 in [1] (read-out: EC50) was 0.11 µM; in [2] (read-out: EC50), 0.106 µM; in assay [4] (read-out: EC50), 0.051 µM; in [6] (read-out: EC50) it was 0.055 µM.

As to `CC[C@@](C)(Cc1ccc(OCCCOc2ccc3c(C(F)(F)F)cc(=O)oc3c2C)cc1)C(=O)O`, the figures for the IC50 in assay [1], in assay [2] (read-out: IC50) and in assay [3] were 0.049 µM, 0.134 µM and “Not Active”, respectively. Besides, the EC50 in assay [4] (read-out: EC50) came to 0.01 µM.

Turning to `CCC(Cc1ccc(OCCCOc2ccc(Oc3ccc(F)cc3)cc2Cl)cc1)C(=O)O` (centres undefined), the IC50 was 0.156 µM in assay [1], 1.17 µM in assay [2] (read-out: IC50) and “Not Active” in [3].

On to `CC(Cc1ccc(OCCCOc2ccc(Oc3ccc(F)cc3)cc2Cl)cc1)C(=O)O` (centres undefined), for which the IC50 in assay [1] was 0.208 µM; in [2] (read-out: IC50), 4.07 µM; in [3], “Not Active”.

For the molecule `CC[C@@](C)(Cc1ccc(OCCCOc2ccc(CC(F)(F)F)cc2Cl)cc1)C(=O)O`, the IC50 in assay [1] was under 0.001 µM; in assay [2] (read-out: IC50), over 70 µM; in [3] (read-out: IC50), over 6 µM; on Cytochrome P450 2C9, under 0.05 µM. Besides, the EC50 in assay [4] (read-out: EC50) is under 0.001 µM; in assay [5] (cos-1), “Not Active”.

As to `CC[C@@](C)(Cc1ccc(OCCCOc2ccc3c(C)cc(O)nc3c2)cc1)C(=O)O`, the IC50 in assay [1] was 6.09 µM; in assay [2], “Not Active”; in [3] it was “Not Active”.

On to `CC(C)(Oc1ccc(OCCCOc2ccc(Oc3ccc(F)cc3)cc2Cl)cc1)C(=O)O`, for which the IC50 in assay [1] turned out to be 0.03 µM; in assay [2] (read-out: IC50), 2.39 µM. The EC50 was 0.02 µM in assay [4] (read-out: EC50) and over 3 µM in [6] (read-out: EC50).

As for `CCCc1cc(Oc2ccc(F)cc2)ccc1OCCCOc1ccc(C2SC(=O)NC2=O)cc1` (centres undefined), the EC50 entry in assay [1], in assay [2], in assay [4] (cos-1) and in [6] (cos-1) was “Not Active” each time.

Turning to `CC(C)(Oc1ccc(OCCCCOc2ccc(Oc3ccc(F)cc3)cc2Cl)cc1)C(=O)O`, the EC50 in [1] (read-out: EC50) amounted to 0.066 µM; in [2] (read-out: EC50), 0.545 µM; in assay [4] (read-out: EC50) it was 0.035 µM; in [6] (read-out: EC50), 0.284 µM.

With `CC(C)(Oc1cccc(OCCCOc2ccc(Oc3ccc(F)cc3)cc2Cl)c1)C(=O)O`, the EC50 in assay [1] (read-out: EC50) was 0.036 µM; in assay [3] it was “Not Active”; in assay [4] (read-out: EC50), 0.021 µM.

On to `CCCC(Cc1ccc(OCCCOc2ccc(Oc3ccc(F)cc3)cc2Cl)cc1)C(=O)O` (centres undefined), for which the IC50 in assay [1] was 0.13 µM; in [2] (read-out: IC50) it was 1.13 µM; in assay [3] it was “Not Active”. For the same molecule, the 50% effective concentration (EC50) in [4] (read-out: EC50) stood at 0.454 µM.

Consider `O=C(O)C(Cc1ccc(OCCCOc2ccc(Oc3ccc(F)cc3)cc2Cl)cc1)C1CCC1` (centres undefined), for which the IC50 was 0.116 µM in [1], 1.35 µM in assay [2] (read-out: IC50) and “Not Active” in assay [3]. Besides, the EC50 in assay [4] (read-out: EC50) is 0.015 µM; in assay [5] (cos-1), “Not Active”.

As for `CC(C)(Oc1ccccc1OCCCOc1ccc(Oc2ccc(F)cc2)cc1Cl)C(=O)O`, the EC50 result in assay [1], in assay [2] and in [3] was “Not Active” in each case.

As to `CC(C)OC(=O)C(C)(C)Oc1ccc(C(=O)c2ccc(Cl)cc2)cc1` [FENOFIBRATE], the Activity in the assay with Syrian golden hamster [7] is recorded as -31%; in the assay with Syrian golden hamster [8] it was -30%; in the assay on Canis familiaris [9], -18%.

With `CCC(C)(C)C(=O)O[C@H]1C[C@@H](C)C=C2C=C[C@H](C)[C@H](CC[C@@H]3C[C@@H](O)CC(=O)O3)[C@H]21` [SIMVASTATIN], in the assay on Canis familiaris [10], the Activity was -19%.
